Measured values gathered from unrelated publications.
KIT T670I/V559D: Mast/stem cell growth factor receptor Kit (KIT, Homo sapiens, UniProt P10721, T670I/V559D)
KIT L576P: Mast/stem cell growth factor receptor Kit (KIT, Homo sapiens, UniProt P10721, L576P)
KIT: Mast/stem cell growth factor receptor Kit (KIT, Homo sapiens, UniProt P10721)
KIT autoinhibited: Mast/stem cell growth factor receptor Kit, autoinhibited (KIT, Homo sapiens, UniProt P10721)

For `COc1ccc2[nH]c3c4[nH]c5ccc(OC)cc5c4c4c(c3c2c1)C(=O)NC4=O`, the remaining binding was 49% (KIT T670I/V559D; binding; 1 µM).
`CO[C@@H]1[C@H](N(C)C(=O)c2ccccc2)C[C@H]2O[C@]1(C)n1c3ccccc3c3c4c(c5c6ccccc6n2c5c31)C(=O)NC4` gave an inhibition of 98% (Mast/stem cell growth factor receptor Kit (KIT, Homo sapiens, UniProt P10721, D816H); enzyme activity, inhibitor; 1 µM).
`C#Cc1cnc(Nc2ccnc(CO)c2)nc1Nc1ccccc1S(C)(=O)=NC#N` (stereo not drawn) has a remaining signal of 79% (KIT T670I/V559D; cell-free assay; 1 µM).
`C=CC(=O)N1CCC([C@@H]2CCNc3c(C(N)=O)c(-c4ccc(Oc5ccccc5)cc4)nn32)CC1` has an inhibition of 5% (KIT L576P; enzyme activity, inhibitor; 1 µM).
For `N#Cc1ccc(NC(=O)Nc2ccccc2)cc1`, the remaining binding was 49% (KIT; cell-free assay, competition with immobilised ligand; 25 µM).
`CN1CCN(C(=O)c2ccc(NC(=O)Nc3ccc(N(C)c4ccnc(Nc5ccc(CS(C)(=O)=O)cc5)n4)cc3)cc2)CC1` has a remaining binding of 0% (KIT; binding, competition with immobilised ligand; 1 µM).
`CC#CC(=O)N1CCC[C@H]1c1nc(-c2ccc(C(=O)Nc3ccccn3)cc2)c2c(N)nccn12` gave an inhibition of 13% (KIT L576P; enzyme activity, inhibitor; 1 µM).
With `Cc1ccc(NC(=O)c2ccnc(C(F)(F)F)c2)cc1-c1cc(OCCO)nc(N2CCOCC2)c1` the remaining binding was 91% (Mast/stem cell growth factor receptor Kit (KIT, Homo sapiens, UniProt P10721, V559D/V654A); binding; 1 µM).
For `C1=C/COCc2cc(ccc2OCCN2CCCC2)Nc2nccc(n2)-c2cccc(c2)COC/1`, the remaining binding was 17% (KIT autoinhibited; binding; 0.1 µM).
With `COc1ccc2oc(-c3ccc4nc(N)oc4c3)c/c(=N\c3ccccc3NC(=O)CCN)c2c1` the remaining signal was 102% (Mast/stem cell growth factor receptor Kit (KIT, Homo sapiens, UniProt P10721, V654A); cell-free assay; 1 µM).
`CCCCC(=O)Nc1ccc(-c2ccc3ncn(CCC)c(=O)c3c2)cn1` gave a remaining binding of 97% (KIT autoinhibited; binding, competition with immobilised ligand; 0.5 µM).
With `C[C@H]1CC[C@H](n2c3cnccc3c3cnc(Nc4ccc5c(n4)CCN(C(=O)CO)C5)nc32)CC1` the remaining signal was 36% (Mast/stem cell growth factor receptor Kit (KIT, Homo sapiens, UniProt P10721, A829P); cell-free assay; 1 µM).
